The target in data set [1] is T1, Inosine-5'-monophosphate dehydrogenase (Cryptosporidium parvum, UniProt Q8T6T2).
T1 sequence (Q8T6T2 whole entry): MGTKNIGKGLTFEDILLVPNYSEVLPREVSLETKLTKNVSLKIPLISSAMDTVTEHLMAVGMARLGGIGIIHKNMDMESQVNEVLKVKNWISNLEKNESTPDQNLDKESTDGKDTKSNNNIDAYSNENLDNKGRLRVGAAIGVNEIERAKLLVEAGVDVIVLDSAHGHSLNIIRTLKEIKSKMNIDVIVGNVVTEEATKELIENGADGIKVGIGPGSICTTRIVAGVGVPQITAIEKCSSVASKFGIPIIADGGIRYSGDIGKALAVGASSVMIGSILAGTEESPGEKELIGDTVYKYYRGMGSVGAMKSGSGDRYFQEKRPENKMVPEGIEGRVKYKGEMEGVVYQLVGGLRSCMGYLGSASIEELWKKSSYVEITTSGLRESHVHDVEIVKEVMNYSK
The data set is described as follows: Inhibition of recombinant Cryptosporidium parvum IMPDH assessed as production of NADH by fluorescence assay in presence of 0.05% BSA. The method, boiled down:
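Enzyme inhibition was measured with 0.05% fatty acid free BSA added, to assess non-specific binding.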

Data set [2] deals with T1, Inosine-5'-monophosphate dehydrogenase. The data set is described as follows: Inhibition of recombinant Cryptosporidium parvum IMPDH assessed as production of NADH by fluorescence assay.
In data set [3] the test system is Cryptosporidium parvum. The experiment in a line: Antiparasitic activity against Cryptosporidium parvum infected in IL12 knockout mouse model at 250 mg/kg, po for 7 days. It counts as functional, organism-based. Also noted: dose 250 mg/kg. The procedure, abridged: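 IL12 knockout mice were inoculated with 1,000 oocysts and, from 4 h post-infection, dosed by gavage once daily for 7 days at 250 mg/kg in 10% DMSO/corn oil. Controls were vehicle and paromomycin 2000 mg/kg. Oocysts from feces (days 0, 4, 7) were purified on sucrose gradients, stained 20 min with FITC-labelled OW50 antibody, and counted by flow cytometry, with ANOVA.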

Data set [4] relates to Toxoplasma gondii. The experiment in a line: Selectivity ratio for EC50 for wild type Toxoplasma gondii to EC50 for Cryptosporidium parvum IMPDH expressing Toxoplasma gondii. It counts as functional.
Data set [5] concerns Toxoplasma gondii. The experiment in a line: Antiparasitic activity against Cryptosporidium parvum IMPDH expressing Toxoplasma gondii assessed as growth inhibition. It counts as functional, organism-based.
For data set [6], the system named is Toxoplasma gondii. The experiment in a line: Antiparasitic activity against wild type Toxoplasma gondii assessed as growth inhibition. In kind it is functional, organism-based.
The subject of data set [7] is Liver. The experiment in a line: Half life in mouse liver microsomes. It counts as ADME, Microsome. Background: Liver microsomes are a subcellular fraction often used to study metabolism.
Data set [8] concerns the target T2, Inosine-5'-monophosphate dehydrogenase (Cryptosporidium parvum) (UniProt Q8T6T2).
T2 sequence (whole entry): T1 sequence (Q8T6T2 whole entry)
The data set is described as follows: Pure noncompetitive inhibition of recombinant Cryptosporidium parvum IMPDH with respect to NAD+.

Data set [9] has as its target T2, Inosine-5'-monophosphate dehydrogenase (Cryptosporidium parvum). The data set is described as follows: Mixed type inhibition of recombinant Cryptosporidium parvum IMPDH with respect to NAD+.

Calls of active or inactive are those of the source. No cut-off for these calls is given here.

We go through 52 compounds from ChEMBL document CHEMBL2311526, “Phthalazinone inhibitors of inosine-5'-monophosphate dehydrogenase from Cryptosporidium parvum” (Bioorg Med Chem Lett, 2013).

By IC50 is commonly meant the midpoint of a concentration-inhibition curve. A word on the EC50: it is the concentration that produces a half-maximal response.

As for `COc1cc(NC(=O)Cc2nn(C)c(=O)c3ccccc23)ccc1Cl`, the IC50 was 40 nM in data set [1] and 33 nM in [2].
In the case of `Cc1ccc(NC(=O)Cc2nn(C)c(=O)c3ccccc23)cc1`, in [2], the IC50 was greater than 5000 nM.
In the case of `Cn1nc(CC(=O)Nc2ccc(Cl)c(C(F)(F)F)c2)c2ccccc2c1=O`, the outcome in [3] was inactive. In [4], the “Ratio EC50” value was found to be 60. Besides, the EC50 in data set [5] came out at 400 nM; in data set [6], 23 µM. In addition, the IC50 worked out at 25 nM in [1] and 13 nM in [2]. Besides, in [7], the t1/2 came out at 79 min. The Kii in [8] came to 3.4 nM. Besides, the Kis in [8] came to 3.4 nM.
Regarding `Cn1nc(CC(=O)Nc2ccc(C#N)cc2)c2ccccc2c1=O`, the values for the IC50 in [1] and in data set [2] were 940 nM and 950 nM, respectively.
Consider `Cn1nc(CC(=O)Nc2ccc(Br)c(C(F)(F)F)c2)c2ccccc2c1=O`, for which the “Ratio EC50” value in data set [4] was found to be 14. The EC50 in data set [5] amounted to 300 nM; in data set [6], 4 µM. Also, the IC50 in [1] was determined as 48 nM; in data set [2], 24 nM.
Regarding `Cn1nc(CC(=O)Nc2ccc(Cl)c(Cl)c2)c2ccccc2c1=O`, the IC50 was determined as 95 nM in data set [1] and 55 nM in data set [2].
With `Cn1nc(CC(=O)Nc2ccc(Br)cc2C(F)(F)F)c2ccccc2c1=O`, the IC50 in data set [2] was greater than 5000 nM.
The same measure, in the same setting: the figure for `Cn1nc(CC(=O)Nc2ccc(Cl)cc2C(F)(F)F)c2ccccc2c1=O` is greater than 5000 nM.
For the compound `COc1cccc(NC(=O)Cc2nn(C)c(=O)c3ccccc23)c1`, the IC50 in [2] was greater than 5000 nM.
Same read-out and setting: the figure for `Cn1nc(CC(=O)Nc2ccc(Cl)cc2Cl)c2ccccc2c1=O` is greater than 5000 nM.
On the same count and under the same terms, the figure for `Cn1nc(CC(=O)Nc2ccc(C(F)(F)F)cc2)c2ccccc2c1=O` is greater than 5000 nM.
On to `Cn1nc(CC(=O)Nc2ccc(C#N)c(Cl)c2)c2ccccc2c1=O`, for which the values for the IC50 in data set [1] and in data set [2] were 470 nM and 290 nM, respectively.
As for `Cn1nc(CC(=O)Nc2ccc(F)cc2)c2ccccc2c1=O`, in data set [2], the IC50 is greater than 5000 nM.
`COc1ccc(NC(=O)Cc2nn(C)c(=O)c3ccccc23)cc1`: in data set [9], the Kii turned out to be 7 µM and the Kis is 1.8 µM. For the same compound, the IC50 in data set [1] stood at 930 nM. Further, the IC50 in data set [2] amounted to 1000 nM.
For `Cn1nc(CC(=O)Nc2ccc3ccccc3c2)c2ccccc2c1=O`, the values for the IC50 in data set [1] and in data set [2] were 140 nM and 63 nM, respectively.
The matching figures for `Cc1cc2cc(NC(=O)Cc3nn(C)c(=O)c4ccccc34)ccc2o1`: 72 nM and 64 nM.
The matching figures for `Cc1cc(NC(=O)Cc2nn(C)c(=O)c3ccccc23)ccc1C#N`: 460 nM and 400 nM.
Consider `Cn1nc(CC(=O)NN)c2ccccc2c1=O`, for which, in data set [2], the IC50 is greater than 5000 nM.
For the compound `Cn1nc(CC(=O)Nc2ccc(F)c(C(F)(F)F)c2)c2ccccc2c1=O`, the IC50 in data set [1] and in data set [2] was 150 nM each time.
In the case of `O=C(Cc1n[nH]c(=O)c2ccccc12)Nc1ccc(Br)c(C(F)(F)F)c1`, the IC50 amounted to 130 nM in data set [1] and 32 nM in data set [2].
Take `Cn1nc(CC(=O)Nc2ccc(Br)cc2Br)c2ccccc2c1=O`: in [2], the IC50 is greater than 5000 nM.
For the compound `Cc1cc(NC(=O)Cc2nn(C)c(=O)c3ccccc23)ccc1Br`, the IC50 in data set [1] turned out to be 140 nM; in data set [2] it was 70 nM.
For the compound `Cn1nc(CC(=O)Nc2cc(Cl)cc(Cl)c2)c2ccccc2c1=O`, the IC50 in data set [2] was greater than 5000 nM.
In the case of `Cn1nc(CC(=O)NC(C)(C)C)c2ccccc2c1=O`, the IC50 in data set [2] was greater than 5000 nM.
As for `Cn1nc(CC(=O)Nc2ccc(Br)c(Cl)c2)c2ccccc2c1=O`, the IC50 in data set [1] was determined as 75 nM; in data set [2] it was 30 nM.
For the compound `Cn1nc(CC(=O)Nc2ccc3[nH]c4ccccc4c3c2)c2ccccc2c1=O`, the IC50 in data set [2] was greater than 5000 nM.
As for `Cn1nc(CC(=O)Nc2cc(F)c(F)c(F)c2)c2ccccc2c1=O`, in [2], the IC50 was greater than 5000 nM.
Same read-out and setting: the figure for `Cn1nc(CC(=O)Nc2cccc(Cl)c2)c2ccccc2c1=O` is greater than 5000 nM.
Take `Cn1nc(CC(=O)Nc2ccc3occc3c2)c2ccccc2c1=O`: the IC50 in [1] is 85 nM; in [2] it was 93 nM.
On to `Cn1nc(CC(=O)Nc2ccc3oc4c(c3c2)CCCC4)c2ccccc2c1=O`, for which the “Ratio EC50” value in data set [4] is on record as 2. For the same compound, the EC50 in [5] is 500 nM; in data set [6] it was 1 µM. Moreover, the IC50 in [1] was 150 nM; in [2] it was 20 nM.
As for `COc1ccccc1NC(=O)Cc1nn(C)c(=O)c2ccccc12`, the IC50 in [2] is greater than 5000 nM.
Consider `COc1ccc(NC(=O)Cc2nn(C)c(=O)c3ccccc23)cc1C(F)(F)F`, for which the IC50 in [2] is greater than 5000 nM.
Turning to `Cn1nc(CC(=O)Nc2cc(Cl)c(Cl)c(Cl)c2)c2ccccc2c1=O`, the IC50 in data set [2] was greater than 5000 nM.
On the same count and under the same terms, under `Cn1nc(CC(=O)Nc2ccc3c(c2)oc2ccccc23)c2ccccc2c1=O` stands greater than 5000 nM; under `Cn1nc(CC(=O)Nc2ccc(OC(F)(F)F)cc2)c2ccccc2c1=O`, greater than 5000 nM.
Consider `Cn1nc(CC(=O)Nc2ccc(Cl)c(F)c2)c2ccccc2c1=O`, for which the results for the IC50 in [1] and in data set [2] were 240 nM and 200 nM, respectively.
For `Cn1nc(CC(=O)Nc2ccc(Br)cc2F)c2ccccc2c1=O`, in that order: 1700 nM and 1100 nM.
Take `Cn1nc(CC(=O)Nc2ccc(Cl)cc2)c2ccccc2c1=O`: the IC50 in data set [1] stood at 280 nM; in data set [2] it was 230 nM.
As to `Cn1nc(CC(=O)Nc2ccc(S(C)(=O)=O)cc2)c2ccccc2c1=O`, the IC50 in data set [2] is greater than 5000 nM.
As to `CCOc1ccc(NC(=O)Cc2nn(C)c(=O)c3ccccc23)cc1`, the IC50 in data set [2] is greater than 5000 nM.
Consider `Cn1nc(CC(=O)Nc2ccc(C#N)c(C(F)(F)F)c2)c2ccccc2c1=O`, for which the IC50 in [1] is 52 nM; in data set [2], 54 nM.
The matching figures for `Cn1nc(CC(=O)Nc2ccc(Br)cc2)c2ccccc2c1=O`: 130 nM and 130 nM.
`Cn1nc(CC(=O)Nc2ccc(N)c(C(F)(F)F)c2)c2ccccc2c1=O`: the IC50 in [2] is greater than 5000 nM.
On to `Cn1nc(CC(=O)Nc2ccc(C#N)c(C#N)c2)c2ccccc2c1=O`, for which the IC50 in data set [1] and in data set [2] was greater than 2500 nM each time.
Regarding `CCn1c2ccccc2c2cc(NC(=O)Cc3nn(C)c(=O)c4ccccc34)ccc21`, the IC50 in data set [2] was greater than 5000 nM.
As for `O=C(Cc1n[nH]c(=O)c2ccccc12)Nc1ccc(Cl)c(C(F)(F)F)c1`, the results for the IC50 in data set [1] and in data set [2] were 61 nM and 40 nM, respectively.
Turning to `Cc1cc(NC(=O)Cc2nn(C)c(=O)c3ccccc23)ccc1Cl`, the IC50 was 96 nM in data set [1] and 79 nM in [2].
On to `COc1ccc(CNC(=O)Cc2nn(C)c(=O)c3ccccc23)cc1`, for which, in data set [2], the IC50 was greater than 5000 nM.
With `CC(C)c1ccc(NC(=O)Cc2nn(C)c(=O)c3ccccc23)cc1`, the IC50 in data set [2] is greater than 5000 nM.
With `Cn1nc(CC(=O)Nc2cccc(C(F)(F)F)c2)c2ccccc2c1=O`, the IC50 in [2] is greater than 5000 nM.
Regarding `Cn1nc(CC(=O)Nc2ccc3oc4ccccc4c3c2)c2ccccc2c1=O`, the “Ratio EC50” value in [4] is 7. In addition, the EC50 in [5] stood at 400 nM; in [6], 3 µM. Further, the IC50 in data set [1] amounted to 30 nM.
Take `Cn1nc(CC(=O)Nc2ccc3ocnc3c2)c2ccccc2c1=O`: the IC50 in data set [2] was greater than 5000 nM.
